Measurements reported in ChEMBL document CHEMBL3244241, “Synthesis of cephalotaxine esters and correlation of their structures with antitumor activity” (J Med Chem, 1977).
The source made the active and inactive calls. The rule behind the calls is not given here.

Key:
P388 [1] = test: Antitumor activity against mouse P388 cells allografted in ip dosed DBA/2 mouse administered for 9 days; format: functional, organism-based
Method in brief: (§1)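 P388 lymphocytic leukemia in DBA/2 mice; one intraperitoneal injection per day for 9 days. […] Injection vehicles were water + alcohol, saline + Tween 80, or aqueous 0.5% citric acid. Some tests were duplicated, and 30-day cures were recorded.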

P388 [2] = test: Antitumor activity against mouse P388 cells allografted in DBA/2 mouse assessed as host survival at 20 mg/kg/day, ip for 9 days compound administered through water+alcohol+acetone vehicle relative to control; format: functional; conditions: route intraperitoneal
Method in brief: (§2)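 P388 lymphocytic leukemia in DBA/2 mice. Dosing was one intraperitoneal injection per day for 9 days in the vehicle stated. […] Duplicate tests were run for some doses.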

P388 [3] = test: Antitumor activity against mouse P388 cells allografted in DBA/2 mouse assessed as host survival at 10 mg/kg/day, ip for 9 days compound administered through water+alcohol+acetone vehicle relative to control; format: functional; conditions: route intraperitoneal; method in brief: as §2
P388 [4] = test: Antitumor activity against mouse P388 cells allografted in DBA/2 mouse assessed as host survival at 4.4 mg/kg/day, ip for 9 days compound administered through water+alcohol vehicle relative to control; format: functional; conditions: route intraperitoneal; method in brief: as §2
Mus musculus [5] = test: Toxicity in DBA/2 mouse allografted with mouse P388 cells assessed as change in body weight at 40 mg/kg/day, ip for 9 days compound administered through water+alcohol+acetone vehicle; format: organism-based; set-up: route intraperitoneal; conditions: in vivo, 216 h
Method in brief: (§3)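 DBA/2 mice bearing P388 lymphocytic leukemia received one intraperitoneal injection per day for 9 days, given in the vehicle named for each test (water/alcohol-based, saline or saline + Tween 80). Toxicity was noted during dosing alongside survival scoring (T/C, treated versus control mean survival time).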

P388 [6] = test: Antitumor activity against mouse P388 cells allografted in DBA/2 mouse assessed as host survival at 40 mg/kg/day, ip for 9 days compound administered through water+alcohol+acetone vehicle relative to control; format: functional; conditions: route intraperitoneal; method in brief: as §2
Mus musculus [7] = test: Toxicity in DBA/2 mouse allografted with mouse P388 cells assessed as change in body weight at 80 mg/kg/day, ip for 9 days compound administered through water+alcohol+acetone vehicle; format: organism-based; set-up: route intraperitoneal; conditions: in vivo, 216 h; method in brief: as §3
Mus musculus [8] = test: Toxicity in DBA/2 mouse allografted with mouse P388 cells assessed as change in body weight at 10 mg/kg/day, ip for 9 days compound administered through water+alcohol+acetone vehicle; format: organism-based; set-up: route intraperitoneal; conditions: in vivo, 216 h; method in brief: as §3
Mus musculus [9] = test: Toxicity in DBA/2 mouse allografted with mouse P388 cells assessed as change in body weight at 1.9 mg/kg/day, ip for 9 days compound administered through water+alcohol vehicle; format: organism-based; set-up: route intraperitoneal; conditions: in vivo, 216 h; method in brief: as §3
P388 [10] = test: Antitumor activity against mouse P388 cells allografted in DBA/2 mouse assessed as host survival at 80 mg/kg/day, ip for 9 days compound administered through water+alcohol+acetone vehicle relative to control; format: functional; conditions: route intraperitoneal; method in brief: as §2
Mus musculus [11] = test: Toxicity in DBA/2 mouse allografted with mouse P388 cells assessed as change in body weight at 20 mg/kg/day, ip for 9 days compound administered through water+alcohol+acetone vehicle; format: organism-based; set-up: route intraperitoneal; conditions: in vivo, 216 h; method in brief: as §3
P388 [12] = test: Antitumor activity against mouse P388 cells allografted in DBA/2 mouse assessed as host survival at 1.9 mg/kg/day, ip for 9 days compound administered through water+alcohol vehicle relative to control; format: functional; conditions: route intraperitoneal; method in brief: as §2
Mus musculus [13] = test: Toxicity in DBA/2 mouse allografted with mouse P388 cells assessed as change in body weight at 4.4 mg/kg/day, ip for 9 days compound administered through water+alcohol vehicle; format: organism-based; set-up: route intraperitoneal; conditions: in vivo, 216 h; method in brief: as §3
Mus musculus [14] = test: Toxicity in DBA/2 mouse allografted with mouse P388 cells assessed as change in body weight at 320 mg/kg/day, ip for 9 days compound administered through water+alcohol vehicle; format: organism-based; set-up: route intraperitoneal; conditions: in vivo, 216 h; method in brief: as §3
Mus musculus [15] = test: Toxicity in DBA/2 mouse allografted with mouse P388 cells assessed as change in body weight at 40 mg/kg/day, ip for 9 days compound administered through water+alcohol vehicle; format: organism-based; set-up: route intraperitoneal; conditions: in vivo, 216 h; method in brief: as §3
Mus musculus [16] = test: Toxicity in DBA/2 mouse allografted with mouse P388 cells assessed as change in body weight at 160 mg/kg/day, ip for 9 days compound administered through water+alcohol vehicle; format: organism-based; set-up: route intraperitoneal; conditions: in vivo, 216 h; method in brief: as §3
P388 [17] = test: Antitumor activity against mouse P388 cells allografted in DBA/2 mouse assessed as host survival at 40 mg/kg/day, ip for 9 days compound administered through water+alcohol vehicle relative to control; format: functional; conditions: route intraperitoneal; method in brief: as §2
P388 [18] = test: Antitumor activity against mouse P388 cells allografted in DBA/2 mouse assessed as host survival at 320 mg/kg/day, ip for 9 days compound administered through water+alcohol vehicle relative to control; format: functional; conditions: route intraperitoneal; method in brief: as §2
P388 [19] = test: Antitumor activity against mouse P388 cells allografted in DBA/2 mouse assessed as host survival at 13 mg/kg/day, ip for 9 days compound administered through water+alcohol vehicle relative to control; format: functional; conditions: route intraperitoneal; method in brief: as §2
P388 [20] = test: Antitumor activity against mouse P388 cells allografted in DBA/2 mouse assessed as host survival at 20 mg/kg/day, ip for 9 days compound administered through 0.5% citric acid vehicle; format: functional, organism-based; method in brief: as §1
P388 [21] = test: Antitumor activity against mouse P388 cells allografted in DBA/2 mouse assessed as host survival at 80 mg/kg/day, ip for 9 days compound administered through water+alcohol vehicle relative to control; format: functional; conditions: route intraperitoneal; method in brief: as §2
Mus musculus [22] = test: Toxicity in DBA/2 mouse allografted with mouse P388 cells assessed as change in body weight at 80 mg/kg/day, ip for 9 days compound administered through water+alcohol vehicle; format: organism-based; set-up: route intraperitoneal; conditions: in vivo, 216 h; method in brief: as §3
P388 [23] = test: Antitumor activity against mouse P388 cells allografted in DBA/2 mouse assessed as host survival at 8.8 mg/kg/day, ip for 9 days compound administered through water+alcohol vehicle relative to control; format: functional; conditions: route intraperitoneal; method in brief: as §2
Mus musculus [24] = test: Toxicity in DBA/2 mouse allografted with mouse P388 cells assessed as change in body weight at 13 mg/kg/day, ip for 9 days compound administered through water+alcohol vehicle; format: organism-based; set-up: route intraperitoneal; conditions: in vivo, 216 h; method in brief: as §3
P388 [25] = test: Antitumor activity against mouse P388 cells allografted in DBA/2 mouse assessed as host survival at 20 mg/kg/day, ip for 9 days compound administered through water+alcohol vehicle relative to control; format: functional; conditions: route intraperitoneal; method in brief: as §2
P388 [26] = test: Antitumor activity against mouse P388 cells allografted in DBA/2 mouse assessed as host survival at 160 mg/kg/day, ip for 9 days compound administered through water+alcohol vehicle relative to control; format: functional; conditions: route intraperitoneal; method in brief: as §2
Mus musculus [27] = test: Toxicity in DBA/2 mouse allografted with mouse P388 cells assessed as change in body weight at 8.8 mg/kg/day, ip for 9 days compound administered through water+alcohol vehicle; format: organism-based; set-up: route intraperitoneal; conditions: in vivo, 216 h; method in brief: as §3
Mus musculus [28] = test: Toxicity in DBA/2 mouse allografted with mouse P388 cells assessed as change in body weight at 20 mg/kg/day, ip for 9 days compound administered through water+alcohol vehicle; format: organism-based; set-up: route intraperitoneal; conditions: in vivo, 216 h; method in brief: as §3
Mus musculus [29] = test: Toxicity in DBA/2 mouse allografted with mouse P388 cells at 480 mg/kg/day, ip for 9 days; format: organism-based; set-up: route intraperitoneal; conditions: in vivo, 216 h; method in brief: as §3
Mus musculus [30] = test: Toxicity in DBA/2 mouse allografted with mouse P388 cells assessed as change in body weight at 20 mg/kg/day, ip for 9 days compound administered through saline+Tween 80 vehicle; format: organism-based; set-up: route intraperitoneal; conditions: in vivo, 216 h; method in brief: as §3
P388 [31] = test: Antitumor activity against mouse P388 cells allografted in DBA/2 mouse assessed as host survival at 20 mg/kg/day, ip for 9 days compound administered through saline+Tween 80 vehicle relative to control; format: functional; conditions: route intraperitoneal; method in brief: as §2
P388 [32] = test: Antitumor activity against mouse P388 cells allografted in DBA/2 mouse assessed as disease cure at 365 mg/kg/day, ip for 9 days compound administered through water+alcohol vehicle measured after 30 days; format: functional, organism-based; method in brief: as §1
L1210 = test: Antitumor activity against mouse L1210 cells allografted in DBA/2 mouse at 25 to 200 mg/kg; format: functional, organism-based
P388 [33] = test: Antitumor activity against mouse P388 cells allografted in DBA/2 mouse at 480 mg/kg/day, ip for 9 days; format: functional, organism-based; method in brief: as §1

## COC(=O)/C=C/C=C/C(=O)O[C@@H]1C(OC)=C[C@]23CCCN2CCc2cc4c(cc2[C@H]13)OCO4
P388 [1]
  Activity: inactive

## COC(=O)/C=C/C(=O)O[C@@H]1C(OC)=C[C@]23CCCN2CCc2cc4c(cc2[C@H]13)OCO4
P388 [2]
  T/C: 125%
P388 [3]
  T/C: 136%
P388 [4]
  T/C: 147%
Mus musculus [5]
  Activity: -0.9 g
P388 [6]
  T/C: 134%
Mus musculus [7]
  Activity: -0.7 g
Mus musculus [8]
  Activity: -1.2 g
Mus musculus [9]
  Activity: 0.5 g
P388 [10]
  T/C: 145%
Mus musculus [11]
  Activity: -1 g
P388 [12]
  T/C: 134%
Mus musculus [13]
  Activity: -1.5 g

## COC1=C[C@]23CCCN2CCc2cc4c(cc2[C@@H]3[C@@H]1OC(=O)OCC(Cl)(Cl)Cl)OCO4
Mus musculus [14]
  Activity: -1 g
Mus musculus [15]
  Activity: -0.4 g
Mus musculus [16]
  Activity: -0.9 g
P388 [17]
  T/C: 140%
P388 [18]
  T/C: 172%
P388 [19]
  T/C: 138%
P388 [20]
  Activity: inactive
P388 [21]
  T/C: 160%
Mus musculus [22]
  Activity: -1.3 g
P388 [23]
  T/C: 170%
Mus musculus [24]
  Activity: -0.5 g
P388 [25]
  T/C: 128%
P388 [26]
  T/C: 155%
Mus musculus [27]
  Activity: -0.3 g
Mus musculus [28]
  Activity: -2.7 g

## C=C(CC(=O)OC)C(=O)O[C@@H]1C(OC)=C[C@]23CCCN2CCc2cc4c(cc2[C@H]13)OCO4 (single isomer, unassigned) [listing 1 of 2 here]
Mus musculus [29]
  Activity: Toxic

## CCOC(=O)C(=O)O[C@@H]1C(OC)=C[C@]23CCCN2CCc2cc4c(cc2[C@H]13)OCO4
Mus musculus [30]
  Activity: -0.1 g
P388 [19]
  T/C: 154%
P388 [20]
  Activity: inactive
Mus musculus [24]
  Activity: -0.8 g
P388 [25]
  T/C: 135%
P388 [31]
  T/C: 129%
Mus musculus [28]
  Activity: -0.2 g

## C=C(CC(=O)OC)C(=O)O[C@@H]1C(OC)=C[C@]23CCCN2CCc2cc4c(cc2[C@H]13)OCO4
P388 [32]
  Activity: Active
L1210
  Activity: inactive

## COC(=O)/C=C(\C)C(=O)O[C@@H]1C(OC)=C[C@]23CCCN2CCc2cc4c(cc2[C@H]13)OCO4
P388 [1]
  Activity: inactive

## C=C(CC(=O)OC)C(=O)O[C@@H]1C(OC)=C[C@]23CCCN2CCc2cc4c(cc2[C@H]13)OCO4 (single isomer, unassigned) [listing 2 of 2 here]
P388 [33]
  Activity: inactive
